# Laboratory results: PMC3234294 (Analytical chemistry, 2011)
# What was measured:
# [1] = QCM binding of antibodies to MUA sensor surface; settings: 1 μl of 1 μg/μl MAb spiked into 1 ml PBS
# How it was run: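 Au QCM electrodes, bare or modified by overnight SAM formation at 4 °C (MUA or peptide monolayers), rinsed with water and placed in 1 ml PBS. Therapeutic monoclonal antibodies (1 μg/μl stock) were spiked sequentially, 1 μl each, into the cuvette. Frequency change was recorded against time with a network/impedance analyzer.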
# [2] = QCM binding of antibodies to bare Au sensor surface; settings: 1 μl of 1 μg/μl MAb spiked into 1 ml PBS
# [3] = EIS of CH-19 modified Au electrode before and after Herceptin; assay type: physicochemical; settings: bare Au to CH-19 to binding with Herceptin; 0.01 Hz-100 kHz, 5 mV
# Cetuximab = assay: QCM nonspecific binding of immobilized CH-19 to Cetuximab; settings: CH-19 modified Au QCM electrode, PBS, final 1 μg/ml
# How it was run: (§1)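 A CH-19 peptide monolayer was self-assembled on an Au QCM electrode overnight at 4 °C, rinsed, and held in PBS. The non-target therapeutic antibodies were spiked in sequentially into the same cuvette, each as 1 μl into 999 μl PBS (final 1 μg/ml). Label-free frequency shift (ΔF) was followed in real time with a network/impedance analyzer.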
# Herceptin [4] = assay: QCM binding of immobilized HER2 mimotope-derived peptides to Herceptin; design: species or system humanized
# Herceptin [5] = assay: CH-19 piezoimmunosensor analytical performance for Herceptin detection; design: species or system humanized
# [6] = CV of CH-19 modified Au electrode before and after Herceptin; assay type: physicochemical; settings: upon surface deposition of CH-19 and Herceptin; 0.1 M NaClO4, 50 mV/s
# Avastin = assay: QCM nonspecific binding of immobilized peptides to Avastin
# How it was run: as §1
# Rituxan = assay: QCM nonspecific binding of immobilized peptides to Rituxan
# How it was run: as §1
# Herceptin [7] = settings: previously reported; ref 16 (Jiang et al.); cited from earlier work
# [8] = QCM, CV and EIS summarized, all four peptide designs
# [9] = CH-19 modified Au QCM electrode, PBS, final 1 μg/ml
substance,measurement,setting,value
"Avastin: therapeutic MAb, control drug","Binding to MUA sensor surface, in words",[1],appreciable
same,"Binding to bare Au sensor surface, in words",[2],negligible
CGSGSGSQLGPYELWELSH [CH-19],Nyquist plots (electron transfer resistance),[3],enlarged step-by-step
same,frequency shift (ΔF) with Cetuximab,Cetuximab,~ 0 Hz
same,Ka (affinity for Herceptin),Herceptin [4]; CH-19 modified gold QCM electrode (Figure S3),7.96e+08 M⁻¹
same,Buffering effects on Herceptin/CH-19 interaction,"Herceptin [4]; Herceptin lowered 10 fold to 0.1 μg/ml, H2O, PBS or HBS-EP",similar
same,Overall binding capacity with Herceptin among peptide designs,Herceptin [4]; [8],highest binding capacity with Herceptin
same,Herceptin bound to the CH-19 modified gold QCM electrode (mass),"Herceptin [4]; estimated by Sauerbrey's equation, ΔF of 1 Hz about 1 ng, PBS, 1 μg/ml Herceptin",~ 225 ng
same,frequency change (ΔF) with free Herceptin,"Herceptin [4]; simple buffer (1 ml HBS-EP), 1 μl Herceptin stock 1 μg/μl, no serum",~ 275 Hz
same,sensitivity,Herceptin [5]; PBS buffer,0.52 Hz · ml/ng
same,"time to detection of Herceptin, in words","Herceptin [5]; PBS buffer, frequency change vs time",within minutes
same,detection limit,"Herceptin [5]; PBS buffer, S/N = 3, N ~ 1.85 Hz",10.70 ng/mL
same,detection limit,Herceptin [5]; in simple buffers and in human serum samples (Table S3),0.038 nM
same,detection limit,"Herceptin [5]; piezoimmunosensor assay, standard curve in HBS-EP buffer",0.038 nM
same,redox peaks of Fe(CN)6 probe,[6],gradually disappeared
same,frequency shift (ΔF) with Avastin,Avastin; [9],~ 0 Hz
same,Nonspecific binding activity with Avastin among peptide designs,Avastin; [8],lowest nonspecific binding activity
same,frequency shift (ΔF) with Rituxan,Rituxan; [9],~ 0 Hz
same,Nonspecific binding activity with Rituxan among peptide designs,Rituxan; [8],lowest nonspecific binding activity
GPYELWELSH,"specific binding activities to Herceptin, in words",Herceptin [7],exhibited specific binding activities to Herceptin
QLGPYELWELSH,"specific binding activities to Herceptin, in words",Herceptin [7],exhibited specific binding activities to Herceptin
"Rituxan: therapeutic MAb, control drug","Binding to MUA sensor surface, in words",[1],appreciable
same,"Binding to bare Au sensor surface, in words",[2],negligible
